{"source": "PubChem BioAssay AID522", "about": "(The Scripps Research Institute Molecular Screening Center, 2006)", "note": "Screen size: about 65,000 compounds; about 1,200 (1.8%) were called active.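 Rule for the calls: active = activation above the mean activation of all tested compounds plus 3 SD (cut at about 50% in these data); inactive = the rest.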 The entries come from a sample that favours actives as a whole.", "data": [{"target": "Steroidogenic factor 1 (Homo sapiens) (UniProt Q13285)", "sequence (Q13285 whole entry, looked up, the tested form may be a part)": "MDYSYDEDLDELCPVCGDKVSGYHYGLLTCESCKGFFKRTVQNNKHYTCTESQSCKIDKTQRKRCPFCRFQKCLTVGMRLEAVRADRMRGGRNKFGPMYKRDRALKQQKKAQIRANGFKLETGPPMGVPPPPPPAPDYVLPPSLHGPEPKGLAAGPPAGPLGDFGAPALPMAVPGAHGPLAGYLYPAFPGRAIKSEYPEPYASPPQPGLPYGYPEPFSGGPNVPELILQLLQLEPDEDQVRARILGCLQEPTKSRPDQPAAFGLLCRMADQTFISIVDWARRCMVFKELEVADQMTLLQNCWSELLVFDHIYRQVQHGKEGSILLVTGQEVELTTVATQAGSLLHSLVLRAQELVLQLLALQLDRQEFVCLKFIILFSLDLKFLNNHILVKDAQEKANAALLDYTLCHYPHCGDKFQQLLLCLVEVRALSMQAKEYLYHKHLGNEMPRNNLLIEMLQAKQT", "experiment": "activators of human SF-1, primary screen, cell-based, CHO-K1, Gal4-SF-1 LBD, luciferase luminescence (AID 522)", "settings": "CHO-K1 Gal4-SF-1 LBD luciferase reporter; at 10 µM; stronger effect = higher value; % increase over DMSO SF-1-specific signal", "method_in_brief": "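Material: Gal4–SF-1 LBD one-hybrid luciferase reporter in CHO-K1 cells | Amount: 4,000 cells per well | Compound dosing: 10 µM single point, 1% DMSO | Schedule: 20 h compound treatment, 37 °C | Measured by: SteadyLite luciferase luminescence | Evaluation: Percent activation versus DMSO | Control set: DMSO-treated SF-1-transfected cells as negative, DMSO-treated mock-transfected cells lacking SF-1 as background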", "values": [{"smiles": "Cc1nc2ccc(C(=O)N3CCSCC3)cc2s1", "activation": "0.4% (inactive)"}, {"smiles": "COc1ccc(N2CCN(C(=O)CSc3nnc4ncccn34)CC2)cc1", "activation": "-2.5% (inactive)"}, {"smiles": "CNC(=O)c1ccc2nc(NC(C)=O)sc2c1", "activation": "6.1% (inactive)"}, {"smiles": "COc1cc(C2C(C(=O)c3ccc(C)o3)=C(O)C(=O)N2CCc2ccccc2)ccc1O", "note": "(stereo not given)", "activation": "8.7% (inactive)"}, {"smiles": "COc1ccc(N=Cc2c(O)[nH]c3ccccc23)cc1OC", "activation": "60.4% (active)"}, {"smiles": "CCOC(=O)CSc1nnc(CNc2nc(-c3ccccc3)cs2)n1C", "activation": "11.1% (inactive)"}, {"smiles": "CN(Cc1ccccc1)C(=O)CCNC(=O)Cn1cnc2ccccc2c1=O", "activation": "-16% (inactive)"}, {"smiles": "CCN(CC(=O)Nc1ccc2c(c1)OCCO2)Cc1cc(=O)oc2cc(C)c(C)cc12", "activation": "-19.6% (inactive)"}, {"smiles": "O=C(Nc1ccc(-c2nnc(-c3ccccc3)o2)cc1)C1CCCO1", "note": "(stereo not given)", "activation": "65.9% (active)"}, {"smiles": "COCCOC(=O)C1=C(C)Nc2nc(C)nn2C1c1ccccc1", "note": "(stereo not given)", "activation": "4.8% (inactive)"}, {"smiles": "CCOC(=O)c1cccc(NC(=O)CN(c2ccc(C)cc2)S(=O)(=O)c2c(C)noc2C)c1", "activation": "-5.1% (inactive)"}, {"smiles": "COc1ccccc1N1CCN(C(=O)Cn2nnc(-c3cccs3)n2)CC1", "activation": "5% (inactive)"}, {"smiles": "Cc1cccc(NC(=O)COc2ccccc2C)n1", "activation": "-19.2% (inactive)"}, {"smiles": "Cc1nnc(SCCCn2c(N3CCCCC3)nc3c2c(=O)[nH]c(=O)n3C)s1", "activation": "-12.6% (inactive)"}, {"smiles": "COc1ccc(-n2ncc3c(N4CCc5ccccc54)ncnc32)cc1", "activation": "59.8% (active)"}, {"smiles": "O=C(C1CCC(C(=O)N2CCCC2)CC1)N1CCCC1", "note": "(stereo not given)", "activation": "-2.5% (inactive)"}, {"smiles": "CCOC(=O)c1cc(C)sc1NC(=O)C1CCC1", "activation": "9.7% (inactive)"}, {"smiles": "COc1ccc(CN(C(=O)c2cccs2)c2nccs2)cc1OC", "activation": "7.7% (inactive)"}, {"smiles": "CCN(CC)S(=O)(=O)c1cc(C(=O)Nc2ccccn2)ccc1C", "activation": "49.3% (inactive)"}, {"smiles": "O=C(CSc1nnc2ccccn12)c1ccccc1", "activation": "55.3% (active)"}, {"smiles": "Cc1cc(C)nc(N2CCN(c3ncnc4c3oc3ccccc34)CC2)n1", "activation": "-8.8% (inactive)"}, {"smiles": "O=C(Nc1ccc(-c2nnc(-c3ccccc3)o2)cc1)c1ccc(Br)o1", "activation": "10.9% (inactive)"}, {"smiles": "CC(C)NS(=O)(=O)c1ccc(NC(=O)c2cccnc2)cc1", "activation": "33.9% (inactive)"}, {"smiles": "CNC(=O)NCCN1CCCC1=O", "activation": "1% (inactive)"}, {"smiles": "COc1ccc(S(=O)(=O)NC2(C(F)(F)F)N=C3SCCN3C2=O)cc1", "note": "(stereo not given)", "activation": "19.3% (inactive)"}, {"smiles": "Cc1ccsc1-c1nc(CSCC(=O)NCCN2CCCC2)c(C)o1", "activation": "3.6% (inactive)"}, {"smiles": "CN(C(=O)c1ccccn1)c1nnc(-c2ccccn2)s1", "activation": "56.6% (active)"}, {"smiles": "COc1ccc(OC)c(C2N(c3ccccn3)C(=O)C3CCCN32)c1", "note": "(stereo not given)", "activation": "-12.3% (inactive)"}, {"smiles": "CCOC(=O)c1cc(NC(=O)c2cccnc2)cc(C(=O)OCC)c1", "activation": "-4.7% (inactive)"}, {"smiles": "CCOC(=O)c1nnn(CC(=O)Nc2cccc(F)c2)c1C(=O)OCC", "activation": "2.1% (inactive)"}, {"smiles": "CC(C)Cc1cc(C(=O)Nc2cc(Br)ccc2O)no1", "activation": "11.7% (inactive)"}, {"smiles": "COc1ccccc1-c1cc(C(=O)N2CCCCC2)no1", "activation": "82.1% (active)"}, {"smiles": "CCOC(=O)c1ccn(-c2nc(-c3ccco3)cc(C(F)(F)F)n2)n1", "activation": "0.6% (inactive)"}, {"smiles": "COc1ccc(CC(=O)Nc2ccc(-c3nnc(-c4ccccc4)o3)cc2)cc1", "activation": "-59.5% (inactive)"}, {"smiles": "COc1cc(-c2nc(-c3ccncc3)no2)cc(OC)c1OC", "activation": "-2.5% (inactive)"}, {"smiles": "COCCCNC(=O)Cn1cc(C(=O)C2CC2)c2ccccc21", "activation": "1.7% (inactive)"}, {"smiles": "CCN1C(=O)/C(=C\\N2CCN(c3ccccc3)CC2)SC1=S", "activation": "-22.3% (inactive)"}, {"smiles": "Cc1ccc(S(=O)(=O)NCc2cn3ccsc3n2)c(C)c1", "activation": "-0.8% (inactive)"}, {"smiles": "COc1cc(-c2nc(S(=O)(=O)c3ccc(Cl)cc3)c(N(C)C)o2)cc(OC)c1OC", "activation": "-17.6% (inactive)"}, {"smiles": "CS(=O)(=O)c1ccc2nc(NC(=O)CN3CCCCCC3)sc2c1", "activation": "-3.6% (inactive)"}, {"smiles": "O=c1cc(Cn2nnc(-c3ccc(Cl)cc3)n2)nc2sccn12", "activation": "-5.8% (inactive)"}, {"smiles": "COC(=O)c1ccc(NCC(=O)c2ccccc2)cc1", "activation": "68.7% (active)"}, {"smiles": "CCOC(=O)c1cc(-c2nnc(-c3cc(OC)c(OC)c(OC)c3)o2)c(C)nc1C", "activation": "-11% (inactive)"}, {"smiles": "CC(C)c1ccc(NC(=O)NC2CCCCC2)cc1", "activation": "100% (active)"}, {"smiles": "O=C(O)CSCNC(=O)CC12CC3CC(CC(C3)C1)C2", "activation": "-5.6% (inactive)"}, {"smiles": "CC(NC(=O)COc1ccccc1)C(=O)NC1=NCCS1", "note": "(stereo not given)", "activation": "-0.2% (inactive)"}, {"smiles": "Cc1ccc(OCC(=O)Nc2ccc(-c3nnc(-c4ccco4)o3)cc2)cc1", "activation": "65.5% (active)"}, {"smiles": "COc1ccc(C(=O)Nc2ccc3c(c2)OCO3)cc1OC", "activation": "55% (active)"}, {"smiles": "O=C1C(=O)N(CCN2CCOCC2)C(c2ccccn2)/C1=C(/O)c1ccc(Cl)cc1", "note": "(stereo not given)", "activation": "-1.6% (inactive)"}, {"smiles": "O=C(CSc1nnc(-c2c[nH]c3ccccc23)n1-c1ccc(F)cc1)NCc1ccco1", "activation": "15.7% (inactive)"}, {"smiles": "O=C(CN1CCN(C(=O)c2ccco2)CC1)Nc1ccc(Cl)c(C(F)(F)F)c1", "activation": "11.1% (inactive)"}, {"smiles": "N#CC(=C1SC=CS1)c1nc(-c2ccccc2)cs1", "activation": "80.9% (active)"}, {"smiles": "CCCCOC(=O)NCN1C(=O)C2C3C=CC(C3)C2C1=O", "note": "(stereo not given)", "activation": "-13.3% (inactive)"}, {"smiles": "CCOc1ccc(-c2nnc(-c3ccco3)o2)cc1", "activation": "-48% (inactive)"}, {"smiles": "O=C(Cn1c(=O)sc2ccccc21)Nc1ccc2c(c1)OCCO2", "activation": "-9.9% (inactive)"}, {"smiles": "Cc1c(C(=O)CN2CCOCC2)[nH]c2ccccc12", "activation": "8.5% (inactive)"}, {"smiles": "O=C(NCc1ccco1)c1nc(-c2ccccc2)n(-c2ccccc2)n1", "activation": "-4.9% (inactive)"}, {"smiles": "COc1cccc(N2CCN(C3CC(=O)N(c4ccc(Cl)cc4)C3=O)CC2)c1", "note": "(stereo not given)", "activation": "-14.7% (inactive)"}, {"smiles": "CCCCOC(=O)c1ccc(N2C(=O)CC(N3CCN(C/C=C/c4ccccc4)CC3)C2=O)cc1", "note": "(stereo not given)", "activation": "-6.3% (inactive)"}, {"smiles": "Cc1ccc(-c2noc(CN3CCN(Cc4ccccc4)CC3)n2)cc1", "activation": "16.7% (inactive)"}, {"smiles": "CC(C)COC(=O)c1ccc(NC(=O)C2C3C=CC(C3)C2C(=O)O)cc1", "note": "(stereo not given)", "activation": "63.7% (active)"}, {"smiles": "CC(C)C[C@H](NC(=O)Nc1cccc(C(F)(F)F)c1)C(=O)O", "activation": "-1.1% (inactive)"}, {"smiles": "CC(=O)c1ccc(NC(=O)N[C@@H](Cc2ccccc2)C(=O)O)cc1", "activation": "-21% (inactive)"}, {"smiles": "COc1ccc2c(c1)CCc1c(C(=O)Nc3c(C)n(C)n(-c4ccccc4)c3=O)noc1-2", "activation": "-6% (inactive)"}, {"smiles": "CCc1nnc(NC(=O)C2CCCN2S(=O)(=O)c2ccccc2)s1", "note": "(stereo not given)", "activation": "-4.2% (inactive)"}]}]}
